Source: ChEMBL document CHEMBL2375300, “New potent calcimimetics: II. Discovery of benzothiazole trisubstituted ureas” (Bioorg Med Chem Lett, 2013)
Activity calls are given as the source filed them. The calls are words filed in the database; no cut-off is given here.

Assays:
[1] = molecular target: T1, Extracellular calcium-sensing receptor (Homo sapiens, UniProt P41180); assay: Positive allosteric modulation of human CaSR expressed in CHO cells assessed as increase in intracellular calcium level after 5 hrs by luciferase reporter gene assay; format: functional, cell-based
T1 sequence (P41180 whole entry): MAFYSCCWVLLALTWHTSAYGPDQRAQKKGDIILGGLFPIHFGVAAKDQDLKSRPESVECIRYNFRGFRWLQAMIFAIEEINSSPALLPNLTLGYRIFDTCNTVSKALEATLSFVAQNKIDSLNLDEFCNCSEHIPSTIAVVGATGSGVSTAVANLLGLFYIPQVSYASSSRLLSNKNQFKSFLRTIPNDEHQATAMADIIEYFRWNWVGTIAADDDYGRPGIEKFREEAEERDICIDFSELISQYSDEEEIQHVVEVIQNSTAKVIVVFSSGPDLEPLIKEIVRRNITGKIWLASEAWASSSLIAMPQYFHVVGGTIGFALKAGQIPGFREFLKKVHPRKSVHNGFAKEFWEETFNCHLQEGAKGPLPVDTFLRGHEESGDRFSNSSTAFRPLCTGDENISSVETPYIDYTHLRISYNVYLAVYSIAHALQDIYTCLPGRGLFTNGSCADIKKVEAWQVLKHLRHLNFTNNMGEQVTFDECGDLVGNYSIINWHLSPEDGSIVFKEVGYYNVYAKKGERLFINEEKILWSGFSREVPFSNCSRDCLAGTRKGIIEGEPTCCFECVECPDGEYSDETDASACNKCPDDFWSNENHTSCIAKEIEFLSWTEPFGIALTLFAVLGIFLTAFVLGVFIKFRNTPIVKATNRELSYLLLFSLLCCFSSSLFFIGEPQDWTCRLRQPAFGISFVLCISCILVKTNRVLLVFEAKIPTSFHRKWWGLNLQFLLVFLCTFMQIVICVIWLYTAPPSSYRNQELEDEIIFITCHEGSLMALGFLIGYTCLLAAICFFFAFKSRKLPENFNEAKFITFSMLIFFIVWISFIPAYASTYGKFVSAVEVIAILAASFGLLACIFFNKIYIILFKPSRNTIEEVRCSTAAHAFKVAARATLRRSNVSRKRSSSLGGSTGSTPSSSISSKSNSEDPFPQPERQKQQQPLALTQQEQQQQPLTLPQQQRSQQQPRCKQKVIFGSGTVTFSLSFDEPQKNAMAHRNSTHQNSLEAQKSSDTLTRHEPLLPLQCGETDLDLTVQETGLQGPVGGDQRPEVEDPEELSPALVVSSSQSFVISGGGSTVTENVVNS
Outline: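 CHO cells stably transfected with human CaSR and a luciferase reporter (clone ET8-5-5) were seeded at 50K/well, grown 24 h, then serum-starved overnight. Cells were exposed for 5 h at 37 °C to compound dilutions crossed with a CaCl2 range, in HEPES pH 7.4 buffer with 0.3 mM CaCl2 baseline. Luminescence was read. EC50 was taken at 2 mM calcium, n ≥ 1.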

[2] = molecular target: T2, Extracellular calcium-sensing receptor (Homo sapiens) (UniProt P41180); assay: Ratio of R-568 EC50 to compound EC50 for positive allosteric modulation of human CaSR
T2 sequence (whole entry): T1 sequence (P41180 whole entry)

Rattus norvegicus [3] = assay: Antihyperparathyroidism activity in Sprague-Dawley rat chronic renal failure model assessed as increase in serum phosphorus level at 10 mg/kg, po after 24 hrs; format: functional, organism-based; parameters: dose 10 mg/kg
Outline: (§1)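 One week later each received one oral gavage of 10 mg/kg in 0.5% methylcellulose (5 mL/kg), or vehicle alone. Rats were fasted 24 h before decapitation at 2, 6 or 24 h. Serum PTH was measured by rat IRMA, and Ca and P by chemistry analyzer. n = 9–12, ANOVA/t-test against CRF vehicle.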

[4] = molecular target: Voltage-gated inwardly rectifying potassium channel KCNH2 (Homo sapiens, UniProt Q12809); assay: Inhibition of human ERG at 10 uM
Salmonella typhimurium = assay: Genotoxicity in Salmonella typhimurium at 10 uM by Ames test; format: toxicity, organism-based; settings: salmonella enterica subsp. enterica serovar typhimurium
Rattus norvegicus [5] = assay: Toxicity in Sprague-Dawley rat chronic renal failure model assessed as aortic calcification at 10 to 30 mg/kg/day, po administered for 2 months measured 24 hrs post last dose by histological analysis; format: organism-based, Aorta; parameters: route oral; settings: in vivo
Outline: (§2)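 After an untreated interval, they were gavaged once daily with the dihydrochloride salt in 0.5% methylcellulose, or with vehicle at 5 mL/kg. Mortality and side effects were monitored during treatment. Rats were fasted 24 h, then decapitated, and the aorta was examined histologically for calcification.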

Rattus norvegicus [6] = assay: Toxicity in Sprague-Dawley rat chronic renal failure model assessed as decrease in serum calcium level at 10 mg/kg/day, po administered for 2 months measured 24 hrs post last dose (reference value: 4%); format: organism-based; parameters: route oral; scale not given: the % may be the effect or the level left; settings: in vivo, 30 mg/kg, in the assay text read “at 30 mg/kg/day” for “at 10 mg/kg/day”
Outline: (§3)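 Male Sprague–Dawley rats with 5/6 nephrectomy were dosed orally once daily at 10 or 30 mg/kg/day in 0.5% methylcellulose (5 mL/kg), or given vehicle. Dosing ran about 2 months, starting after a post-surgery untreated period. Rats were fasted and killed by decapitation 24 h after the last dose. Serum PTH was measured by rat IRMA and Ca by chemistry analyzer. n = 6–10, compared with CRF vehicle.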

Rattus norvegicus [7] = assay: Toxicity in Sprague-Dawley rat chronic renal failure model assessed as decrease in serum calcium level at 10 mg/kg/day, po administered for 2 months measured 24 hrs post last dose relative to vehicle-treated control; format: organism-based; parameters: route oral; settings: in vivo; outline: as §3
Rattus norvegicus [8] = assay: Toxicity in Sprague-Dawley rat chronic renal failure model assessed as side effects at 10 to 30 mg/kg/day, po administered for 2 months measured 24 hrs post last dose; format: organism-based; parameters: route oral; settings: in vivo; outline: as §2
Rattus norvegicus [9] = assay: Toxicity in Sprague-Dawley rat chronic renal failure model assessed as mortality at 10 to 30 mg/kg/day, po administered for 2 months measured 24 hrs post last dose; format: organism-based; parameters: route oral; settings: in vivo; outline: as §2
Rattus norvegicus [10] = assay: Antihyperparathyroidism activity in Sprague-Dawley rat chronic renal failure model assessed as […] at 30 mg/kg/day, po administered for 2 months measured 24 hrs post last dose relative to vehicle-treated control; format: functional; outline: as §3
Rattus norvegicus [11] = assay: Toxicity in Sprague-Dawley rat chronic renal failure model assessed as decrease in serum calcium level at 10 mg/kg, po after 24 hrs; format: organism-based; parameters: dose 10 mg/kg, route oral; settings: in vivo; outline: as §1
Rattus norvegicus [12] = assay: Antihyperparathyroidism activity in Sprague-Dawley rat chronic renal failure model assessed as decrease in serum PTH level at 10 mg/kg, po after 24 hrs relative to vehicle-treated control; format: functional; parameters: scale not given: the % may be the effect or the level left; outline: as §1
Rattus norvegicus [13] = assay: Antihyperparathyroidism activity in Sprague-Dawley rat chronic renal failure model assessed as decrease in serum PTH level at 10 mg/kg, po after 6 hrs relative to vehicle-treated control; format: functional; parameters: scale not given: the % may be the effect or the level left; outline: as §1
[14] = Half life in Sprague-Dawley rat chronic renal failure model at 0.3 mg/kg, iv; format: ADME, organism-based; parameters: dose 0.3 mg/kg, route intravenous; settings: in vivo
Outline: (§4)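 Single intravenous dose of 0.3 mg/kg given to chronic renal failure rats. AUC, Cmax, clearance, volume of distribution and half-life were derived from the plasma exposure.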

[15] = Clearance in Sprague-Dawley rat chronic renal failure model at 0.3 mg/kg, iv; format: ADME, organism-based; parameters: dose 0.3 mg/kg, route intravenous; settings: in vivo; outline: as §4
[16] = Volume of distribution in Sprague-Dawley rat chronic renal failure model at 0.3 mg/kg, iv; format: ADME, organism-based; parameters: dose 0.3 mg/kg, route intravenous; settings: in vivo; outline: as §4
[17] = Cmax in Sprague-Dawley rat chronic renal failure model at 0.3 mg/kg, iv; format: ADME, organism-based; parameters: dose 0.3 mg/kg, route intravenous; settings: in vivo; outline: as §4
[18] = AUC in Sprague-Dawley rat chronic renal failure model at 0.3 mg/kg, iv; format: ADME, organism-based; parameters: dose 0.3 mg/kg, route intravenous; settings: in vivo; outline: as §4
[19] = Aqueous solubility of the compound at pH 2; format: physicochemical
Outline: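 Aqueous solubility measured at pH 2.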

[20] = Metabolic stability in intestinal fluid (unknown origin) at pH 2 to 12; format: ADME; settings: simulated gi fluid
[21] = Metabolic stability in serum (unknown origin) at pH 2 to 12; format: ADME
Rattus norvegicus [22] = assay: Antihyperparathyroidism activity in Sprague-Dawley rat chronic renal failure model assessed as decrease in serum PTH level at 10 mg/kg, po after 2 hrs relative to vehicle-treated control; format: functional; parameters: scale not given: the % may be the effect or the level left; outline: as §1
Rattus norvegicus [23] = assay: Antihyperparathyroidism activity in Sprague-Dawley rat chronic renal failure model assessed as […] at 10 mg/kg/day, po administered for 2 months measured 24 hrs post last dose relative to vehicle-treated control; format: functional; outline: as §3
Rattus norvegicus [24] = assay: Clearance in Sprague-Dawley rat at 0.3 mg/kg, iv; format: ADME, organism-based; parameters: dose 0.3 mg/kg, route intravenous; settings: in vivo

Voltage-gated inwardly rectifying potassium channel KCNH2, sequence (Q12809 whole entry): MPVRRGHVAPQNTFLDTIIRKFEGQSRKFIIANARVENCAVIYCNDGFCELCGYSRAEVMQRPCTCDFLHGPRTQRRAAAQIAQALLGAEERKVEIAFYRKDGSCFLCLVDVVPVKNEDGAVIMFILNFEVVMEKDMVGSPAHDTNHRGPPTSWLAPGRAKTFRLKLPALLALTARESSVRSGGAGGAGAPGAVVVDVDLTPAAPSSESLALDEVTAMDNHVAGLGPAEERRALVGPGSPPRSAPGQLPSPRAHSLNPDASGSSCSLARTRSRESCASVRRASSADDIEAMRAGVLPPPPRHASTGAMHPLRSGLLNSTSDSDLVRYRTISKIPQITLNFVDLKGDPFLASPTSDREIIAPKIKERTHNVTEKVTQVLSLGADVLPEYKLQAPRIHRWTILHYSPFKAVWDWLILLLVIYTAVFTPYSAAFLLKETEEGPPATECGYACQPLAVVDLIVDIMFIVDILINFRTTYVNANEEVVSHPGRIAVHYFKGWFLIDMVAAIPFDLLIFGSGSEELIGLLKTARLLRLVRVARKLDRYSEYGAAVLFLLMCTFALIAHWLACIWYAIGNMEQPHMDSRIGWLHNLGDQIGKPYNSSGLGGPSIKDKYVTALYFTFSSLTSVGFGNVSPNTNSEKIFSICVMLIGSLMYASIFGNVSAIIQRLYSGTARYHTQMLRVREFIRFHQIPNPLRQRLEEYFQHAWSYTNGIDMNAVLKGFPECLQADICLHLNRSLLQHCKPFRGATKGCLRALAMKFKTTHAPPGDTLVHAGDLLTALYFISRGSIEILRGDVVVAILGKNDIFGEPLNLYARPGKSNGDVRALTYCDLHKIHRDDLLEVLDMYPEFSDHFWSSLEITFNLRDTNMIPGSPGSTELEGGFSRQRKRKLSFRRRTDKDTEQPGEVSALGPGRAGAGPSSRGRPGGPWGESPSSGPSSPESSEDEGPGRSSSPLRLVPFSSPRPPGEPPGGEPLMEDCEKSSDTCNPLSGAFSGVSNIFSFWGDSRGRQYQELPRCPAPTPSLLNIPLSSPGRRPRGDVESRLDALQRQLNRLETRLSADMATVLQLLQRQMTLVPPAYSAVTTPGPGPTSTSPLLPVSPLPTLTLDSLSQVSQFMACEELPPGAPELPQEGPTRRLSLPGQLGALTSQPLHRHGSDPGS

SMILES | EC50 [1] | further results
CS(=O)(=O)c1ccc2nc(NC(=O)N(CCC(c3ccccc3)c3ccccc3)CCN3CCOCC3)sc2c1 | 80 nM | 
O=C(Nc1nc2ccccc2[nH]1)N(CCC(c1ccccc1)c1ccccc1)CCN1CCOCC1 | 60 nM | 
CS(=O)(=O)Nc1ccc2nc(NC(=O)N(CCC(c3ccccc3)c3ccccc3)CCN3CCOCC3)sc2c1 | 30 nM | 
O=C(Nc1nc2c(Cl)cccc2s1)N(CCC(c1ccccc1)c1ccccc1)CCN1CCOCC1 | 20 nM | 
O=C(Nc1cnccn1)N(CCC(c1ccccc1)c1ccccc1)CCN1CCOCC1 | 450 nM | 
Cc1ccc2nc(NC(=O)N(CCC(c3ccccc3)c3ccccc3)CCN3CCOCC3)sc2c1 | 30 nM | 
COC(=O)c1sccc1NC(=O)N(CCC(c1ccccc1)c1ccccc1)CCN1CCOCC1 | 400 nM | 
COc1cccc2sc(NC(=O)N(CCC(c3ccccc3)c3ccccc3)CCN3CCOCC3)nc12 | 30 nM | 
O=C(Nc1nc2ccccc2s1)N(CCC(c1ccccc1)c1ccccc1)CCN1CCOCC1 [listing 1 of 2 here] |  | Ratio EC50 [2]: 4; Activity (Rattus norvegicus [3]): Active
O=C(Nc1nc2ccc(CO)cc2s1)N(CCC(c1ccccc1)c1ccccc1)CCN1CCOCC1 | 80 nM | 
O=C(Nc1cccnc1)N(CCC(c1ccccc1)c1ccccc1)CCN1CCOCC1 | 1000 nM | 
O=C(Nc1nc2ccccc2s1)N(CCC(c1ccccc1)c1ccccc1)CCN1CCOCC1 [listing 2 of 2 here] | 20 nM | inhibition (INH) [4]: Active; Activity (Salmonella typhimurium): Non-toxic
Cc1cccc2sc(NC(=O)N(CCC(c3ccccc3)c3ccccc3)CCN3CCOCC3)nc12 | 600 nM | 
COc1ccc2nc(NC(=O)N(CCC(c3ccccc3)c3ccccc3)CCN3CCOCC3)sc2c1 | 40 nM | 
O=C(Nc1nccs1)N(CCC(c1ccccc1)c1ccccc1)CCN1CCOCC1 | 300 nM | 
Cc1cc(C)nc(NC(=O)N(CCC(c2ccccc2)c2ccccc2)CCN2CCOCC2)c1 | 80 nM | 

SMILES | EC50 [1] | further results
O=C(Nc1nc2ccccc2n1Cc1ccccc1)N(CCC(c1ccccc1)c1ccccc1)CCN1CCOCC1 | 300 nM | 
O=C(O)c1ccc2nc(NC(=O)N(CCC(c3ccccc3)c3ccccc3)CCN3CCOCC3)sc2c1 | 100 nM | 
Cl.Cl.O=C(Nc1nc2ccccc2s1)N(CCC(c1ccccc1)c1ccccc1)CCN1CCOCC1 |  | Activity (Rattus norvegicus [5]): Non-toxic; Activity (Rattus norvegicus [6]): 9%; Activity (Rattus norvegicus [7]): Non-toxic; Activity (Rattus norvegicus [8]): Non-toxic; Activity (Rattus norvegicus [9]): Non-toxic; Activity (Rattus norvegicus [10]): -88%; Activity (Rattus norvegicus [11]): Non-toxic; Activity (Rattus norvegicus [12]): -49%; Activity (Rattus norvegicus [13]): -75%; half-life [14]: 404 min; clearance [15]: 30.8 mL/min/kg; Vd [16]: 5.17 L/kg; Cmax [17]: 546 ng/mL; AUC [18]: 162 ng·h/mL; solubility [19]: 300 µg/mL; Stability [20]: Stable; Stability [21]: Stable; Activity (Rattus norvegicus [22]): 95%; Activity (Rattus norvegicus [23]): -76%; clearance (Rattus norvegicus [24]): 4.96 L/h/kg
Cn1c(NC(=O)N(CCC(c2ccccc2)c2ccccc2)CCN2CCOCC2)nc2ccccc21 | 150 nM | 
CCOc1ccc2nc(NC(=O)N(CCC(c3ccccc3)c3ccccc3)CCN3CCOCC3)sc2c1 | 1000 nM | 
O=C(Nc1nc2cc(Cl)ccc2o1)N(CCC(c1ccccc1)c1ccccc1)CCN1CCOCC1 | 80 nM | 
CS(=O)(=O)Nc1ccc2sc(NC(=O)N(CCC(c3ccccc3)c3ccccc3)CCN3CCOCC3)nc2c1 | 30 nM | 
O=C(Nc1nc2ccc(OC(F)(F)F)cc2s1)N(CCC(c1ccccc1)c1ccccc1)CCN1CCOCC1 | 90 nM | 
CN(C)CCNC(=O)c1ccc2nc(NC(=O)N(CCC(c3ccccc3)c3ccccc3)CCN3CCOCC3)sc2c1 | 200 nM | 
Cc1cc(NC(=O)N(CCC(c2ccccc2)c2ccccc2)CCN2CCOCC2)no1 | 200 nM | 
O=C(Nc1nc2ccc(F)cc2s1)N(CCC(c1ccccc1)c1ccccc1)CCN1CCOCC1 | 200 nM | 
O=C(Nc1nc2ccc(Cl)cc2s1)N(CCC(c1ccccc1)c1ccccc1)CCN1CCOCC1 | 60 nM | 
Cc1noc(NC(=O)N(CCC(c2ccccc2)c2ccccc2)CCN2CCOCC2)c1C | 1700 nM | 
CCOC(=O)c1ccc2nc(NC(=O)N(CCC(c3ccccc3)c3ccccc3)CCN3CCOCC3)sc2c1 | 200 nM | 
COc1cc(C)nc(NC(=O)N(CCC(c2ccccc2)c2ccccc2)CCN2CCOCC2)n1 | 400 nM | 
O=C(Nc1nccc(-c2nccs2)n1)N(CCC(c1ccccc1)c1ccccc1)CCN1CCOCC1 | 200 nM | 
